Laboratory results as given in ChEMBL document CHEMBL4043295, “Marbostat-100 Defines a New Class of Potent and Selective Antiinflammatory and Antirheumatic Histone Deacetylase 6 Inhibitors” (J Med Chem, 2018).
The source made the active and inactive calls. No cut-off for these calls is given here.

Columns and labels:
[1] = Inhibition of class 1 HDAC in human MV4-11 cells assessed as induction of histone hyperacetylation at 50 nM to 10 uM after 24 hrs by Western blot method; assay type: cell-based; conditions: 0.05 µM
Method in brief: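 MV4-11 cells were exposed to the inhibitor, from 5 nM to 10 µM for 24 h or at 50 nM for 10 min to 48 h. Lysates were immunoblotted for acetylated tubulin, acetylated histone H3 and HDAC6. Acetyl-tubulin was quantified by densitometry normalised to HSP90. MS-275 at 5 µM for 24 h was the comparator. Blots are representative of at least two independent experiments.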

[2] = biological target: T1, Polyamine deacetylase HDAC10 (Homo sapiens, UniProt Q969S8); test: Inhibition of recombinant human HDAC10 expressed in baculovirus-infected insect cells using fluorogenic peptide RHKKAc as substrate by fluorimeter
T1 sequence (Q969S8 whole entry): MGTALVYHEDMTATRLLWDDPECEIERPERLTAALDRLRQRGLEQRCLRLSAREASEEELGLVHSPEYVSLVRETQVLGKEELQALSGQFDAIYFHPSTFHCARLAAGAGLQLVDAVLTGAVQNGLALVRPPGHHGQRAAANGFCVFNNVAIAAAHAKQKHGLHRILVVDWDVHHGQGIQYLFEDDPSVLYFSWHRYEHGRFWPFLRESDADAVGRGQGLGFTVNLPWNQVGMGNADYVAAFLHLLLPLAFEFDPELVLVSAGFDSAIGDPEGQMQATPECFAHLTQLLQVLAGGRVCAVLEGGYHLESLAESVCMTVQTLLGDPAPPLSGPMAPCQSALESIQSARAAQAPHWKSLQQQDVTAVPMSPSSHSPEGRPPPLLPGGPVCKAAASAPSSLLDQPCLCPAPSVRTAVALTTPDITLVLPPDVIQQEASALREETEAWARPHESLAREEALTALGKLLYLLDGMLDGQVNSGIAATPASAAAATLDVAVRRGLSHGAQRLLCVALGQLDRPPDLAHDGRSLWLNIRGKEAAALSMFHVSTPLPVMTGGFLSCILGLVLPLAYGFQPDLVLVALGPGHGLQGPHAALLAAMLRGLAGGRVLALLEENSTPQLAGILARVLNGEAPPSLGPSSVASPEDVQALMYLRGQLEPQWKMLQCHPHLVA

[3] = biological target: T2, Protein deacetylase HDAC6 (Homo sapiens) (UniProt Q9UBN7); conditions: 5 to 1000 nM
T2 sequence (whole entry): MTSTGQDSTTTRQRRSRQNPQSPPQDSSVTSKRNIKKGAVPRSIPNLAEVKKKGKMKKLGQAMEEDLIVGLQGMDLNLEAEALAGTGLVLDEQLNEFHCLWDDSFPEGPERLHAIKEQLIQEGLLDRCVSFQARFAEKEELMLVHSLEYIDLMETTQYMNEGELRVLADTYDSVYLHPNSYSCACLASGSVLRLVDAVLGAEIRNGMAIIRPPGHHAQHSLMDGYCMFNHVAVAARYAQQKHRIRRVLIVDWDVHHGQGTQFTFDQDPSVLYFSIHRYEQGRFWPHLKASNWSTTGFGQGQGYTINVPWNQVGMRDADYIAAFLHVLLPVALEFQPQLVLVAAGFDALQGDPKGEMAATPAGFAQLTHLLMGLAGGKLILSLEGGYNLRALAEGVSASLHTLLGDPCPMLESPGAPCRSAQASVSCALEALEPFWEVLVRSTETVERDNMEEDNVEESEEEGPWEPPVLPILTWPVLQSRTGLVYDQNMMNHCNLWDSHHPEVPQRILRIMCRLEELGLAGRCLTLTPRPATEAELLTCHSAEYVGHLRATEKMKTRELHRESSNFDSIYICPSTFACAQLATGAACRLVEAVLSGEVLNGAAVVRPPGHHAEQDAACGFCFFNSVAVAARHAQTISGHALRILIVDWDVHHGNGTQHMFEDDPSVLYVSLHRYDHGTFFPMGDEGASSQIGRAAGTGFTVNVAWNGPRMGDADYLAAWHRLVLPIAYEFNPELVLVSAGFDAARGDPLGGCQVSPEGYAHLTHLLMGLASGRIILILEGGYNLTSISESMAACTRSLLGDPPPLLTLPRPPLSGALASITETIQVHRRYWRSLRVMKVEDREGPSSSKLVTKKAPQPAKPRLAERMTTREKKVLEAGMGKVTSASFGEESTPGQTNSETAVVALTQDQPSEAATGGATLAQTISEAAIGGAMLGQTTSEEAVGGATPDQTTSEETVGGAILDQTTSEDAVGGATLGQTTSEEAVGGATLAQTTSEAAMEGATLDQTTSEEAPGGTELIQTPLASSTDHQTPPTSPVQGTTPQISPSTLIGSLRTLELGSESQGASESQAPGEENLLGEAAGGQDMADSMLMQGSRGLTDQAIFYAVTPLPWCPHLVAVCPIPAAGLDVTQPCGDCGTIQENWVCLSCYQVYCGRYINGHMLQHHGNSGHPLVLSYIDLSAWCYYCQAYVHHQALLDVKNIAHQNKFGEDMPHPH

inhibition (INH) [1]: Not Active
Ki [2]: 452 nM
inhibition [3]: Active
SMILES: CN1C(=O)C2CN(Cc3c2c2ccccc2n3Cc2ccc(C(=O)NO)cc2)C1=O (stereo not drawn)
